Species: Mus musculus
Assay: Effective dosage for inhibition of maximal electroshock stimulated convulsions
Assay type: functional
Outline: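 Mice (male Carworth Farms #1), groups of at least eight, were given various doses and tested at the previously determined time of peak effect. Protection was defined as abolition of the hind limb tonic extension component of the seizure. Dosing continued until at least two points lay between 0% and 100% protection. The 50% dose and 95% confidence interval were derived by Finney's method.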

Compound | Log 1/ED50
Cl.Nc1nc(NCc2ccc(F)cc2)ccc1N1CCOC1=O | 4.065
Cl.Nc1nc(NCc2ccc(F)cc2)ccc1NC(=O)OCCCl | 4.46
COC(=O)Nc1ccc(NCc2ccc(F)cc2)nc1N.Cl | 4.11
CCOC(=O)Nc1ccc(NCc2c(C)cc(C)cc2C)nc1N.Cl | 5.268
CCOC(=O)Nc1ccc(NCc2ccc(Cl)cc2)nc1N.Cl | 4.388
Cl.Nc1nc(NCc2ccccc2)ccc1NC(=O)Oc1ccccc1 | 3.942
CCOC(=O)Nc1ccc(NCc2c(C)cccc2C)nc1N.Cl | 5.01
CCOC(=O)Nc1ccc(NCc2ccccc2O)nc1N.Cl | 3.896
CCOC(=O)Nc1ccc(NCc2ccc(C(F)(F)F)cc2)nc1N.Cl | 4.146
CCOC(=O)Nc1ccc(NC(C)c2ccc(F)cc2)nc1N.Cl (stereo not given) | 3.938
CCOC(=O)Nc1ccc(NCc2ccc(S(N)(=O)=O)cc2)nc1N.Cl | 3.572
CC(=O)Nc1ccc(NCc2ccc(F)cc2)nc1N.Cl | 3.567
CCOC(=O)Nc1ccc(NCc2ccc(F)cc2F)nc1N.Cl | 4.321
Cl.Nc1nc(NCc2ccc(Cl)cc2)ccc1NC(=O)Oc1ccccc1 | 3.507
CCOC(=O)Nc1ccc(NCc2ccc(C)cc2C)nc1N.Cl | 4.53
CCOC(=O)Nc1ccc(NCc2ccc(NC(C)=O)cc2)nc1N.Cl | 3.487
CCOC(=O)Nc1ccc(NCc2ccccc2C)nc1N.Cl | 4.872
C=CCOC(=O)Nc1ccc(NCc2ccc(F)cc2)nc1N | 4.48
CCOC(=O)Nc1ccc(NCc2ccccc2)nc1N.Cl | 4.214
Cl.Nc1nc(NCc2ccc(F)cc2)ccc1NC(=O)Oc1ccccc1 | 3.724
CCOC(=O)Nc1ccc(NCc2ccc(C)c(Cl)c2)nc1N.Cl | 4.083
CCOC(=O)Nc1ccc(NCc2cccc(F)c2)nc1N.Cl | 4.297
CCOC(=O)Nc1ccc(NCc2ccc(C(C)=O)cc2)nc1N.Cl | 3.831
Cc1noc(C)c1C(=O)Nc1ccc(NCc2ccc(F)cc2)nc1N.Cl | 3.94
CCOC(=O)Nc1ccc(NCc2ccc(F)cc2)nc1N.Cl | 4.13

Source: ChEMBL document CHEMBL1127458, “Synthesis and quantitative structure-activity relationships of anticonvulsant 2,3,6-triaminopyridines” (J Med Chem, 1994)
